Columns and labels:
[1] = Ratio of IC50 for L-type calcium channel in rat aorta method to IC50 for human T-type calcium channel in patch clamp method; type: tissue-based
[2] = target: Voltage-gated L-type calcium channel (Rattus norvegicus, UniProt P22002+Q02485+P27732); test: Antagonist activity at L-type calcium channel in rat aorta; type: functional, tissue-based
Procedure, shortened: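 Rat aorta rings contracted near-maximally with KCl. Test compound added at increasing doses, and IC50 taken for inhibition of force as a functional L-type calcium channel read-out.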

[3] = target: T1, Voltage-dependent T-type calcium channel subunit alpha-1H (Homo sapiens, UniProt O95180); test: Antagonist activity at human alpha1H T-type calcium channel expressed in HEK293 cells by patch clamp technique; type: functional, cell-based
Procedure, shortened: (§1)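 Whole-cell patch clamp. Peak inward current measured before and after compound addition to the bath.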

[4] = target: T1, Voltage-dependent T-type calcium channel subunit alpha-1H; test: Antagonist activity at human alpha1H T-type calcium channel expressed in HEK293 cells at 1 uM by patch clamp technique; type: functional, cell-based; procedure, shortened: as §1

T1 sequence (O95180 whole entry): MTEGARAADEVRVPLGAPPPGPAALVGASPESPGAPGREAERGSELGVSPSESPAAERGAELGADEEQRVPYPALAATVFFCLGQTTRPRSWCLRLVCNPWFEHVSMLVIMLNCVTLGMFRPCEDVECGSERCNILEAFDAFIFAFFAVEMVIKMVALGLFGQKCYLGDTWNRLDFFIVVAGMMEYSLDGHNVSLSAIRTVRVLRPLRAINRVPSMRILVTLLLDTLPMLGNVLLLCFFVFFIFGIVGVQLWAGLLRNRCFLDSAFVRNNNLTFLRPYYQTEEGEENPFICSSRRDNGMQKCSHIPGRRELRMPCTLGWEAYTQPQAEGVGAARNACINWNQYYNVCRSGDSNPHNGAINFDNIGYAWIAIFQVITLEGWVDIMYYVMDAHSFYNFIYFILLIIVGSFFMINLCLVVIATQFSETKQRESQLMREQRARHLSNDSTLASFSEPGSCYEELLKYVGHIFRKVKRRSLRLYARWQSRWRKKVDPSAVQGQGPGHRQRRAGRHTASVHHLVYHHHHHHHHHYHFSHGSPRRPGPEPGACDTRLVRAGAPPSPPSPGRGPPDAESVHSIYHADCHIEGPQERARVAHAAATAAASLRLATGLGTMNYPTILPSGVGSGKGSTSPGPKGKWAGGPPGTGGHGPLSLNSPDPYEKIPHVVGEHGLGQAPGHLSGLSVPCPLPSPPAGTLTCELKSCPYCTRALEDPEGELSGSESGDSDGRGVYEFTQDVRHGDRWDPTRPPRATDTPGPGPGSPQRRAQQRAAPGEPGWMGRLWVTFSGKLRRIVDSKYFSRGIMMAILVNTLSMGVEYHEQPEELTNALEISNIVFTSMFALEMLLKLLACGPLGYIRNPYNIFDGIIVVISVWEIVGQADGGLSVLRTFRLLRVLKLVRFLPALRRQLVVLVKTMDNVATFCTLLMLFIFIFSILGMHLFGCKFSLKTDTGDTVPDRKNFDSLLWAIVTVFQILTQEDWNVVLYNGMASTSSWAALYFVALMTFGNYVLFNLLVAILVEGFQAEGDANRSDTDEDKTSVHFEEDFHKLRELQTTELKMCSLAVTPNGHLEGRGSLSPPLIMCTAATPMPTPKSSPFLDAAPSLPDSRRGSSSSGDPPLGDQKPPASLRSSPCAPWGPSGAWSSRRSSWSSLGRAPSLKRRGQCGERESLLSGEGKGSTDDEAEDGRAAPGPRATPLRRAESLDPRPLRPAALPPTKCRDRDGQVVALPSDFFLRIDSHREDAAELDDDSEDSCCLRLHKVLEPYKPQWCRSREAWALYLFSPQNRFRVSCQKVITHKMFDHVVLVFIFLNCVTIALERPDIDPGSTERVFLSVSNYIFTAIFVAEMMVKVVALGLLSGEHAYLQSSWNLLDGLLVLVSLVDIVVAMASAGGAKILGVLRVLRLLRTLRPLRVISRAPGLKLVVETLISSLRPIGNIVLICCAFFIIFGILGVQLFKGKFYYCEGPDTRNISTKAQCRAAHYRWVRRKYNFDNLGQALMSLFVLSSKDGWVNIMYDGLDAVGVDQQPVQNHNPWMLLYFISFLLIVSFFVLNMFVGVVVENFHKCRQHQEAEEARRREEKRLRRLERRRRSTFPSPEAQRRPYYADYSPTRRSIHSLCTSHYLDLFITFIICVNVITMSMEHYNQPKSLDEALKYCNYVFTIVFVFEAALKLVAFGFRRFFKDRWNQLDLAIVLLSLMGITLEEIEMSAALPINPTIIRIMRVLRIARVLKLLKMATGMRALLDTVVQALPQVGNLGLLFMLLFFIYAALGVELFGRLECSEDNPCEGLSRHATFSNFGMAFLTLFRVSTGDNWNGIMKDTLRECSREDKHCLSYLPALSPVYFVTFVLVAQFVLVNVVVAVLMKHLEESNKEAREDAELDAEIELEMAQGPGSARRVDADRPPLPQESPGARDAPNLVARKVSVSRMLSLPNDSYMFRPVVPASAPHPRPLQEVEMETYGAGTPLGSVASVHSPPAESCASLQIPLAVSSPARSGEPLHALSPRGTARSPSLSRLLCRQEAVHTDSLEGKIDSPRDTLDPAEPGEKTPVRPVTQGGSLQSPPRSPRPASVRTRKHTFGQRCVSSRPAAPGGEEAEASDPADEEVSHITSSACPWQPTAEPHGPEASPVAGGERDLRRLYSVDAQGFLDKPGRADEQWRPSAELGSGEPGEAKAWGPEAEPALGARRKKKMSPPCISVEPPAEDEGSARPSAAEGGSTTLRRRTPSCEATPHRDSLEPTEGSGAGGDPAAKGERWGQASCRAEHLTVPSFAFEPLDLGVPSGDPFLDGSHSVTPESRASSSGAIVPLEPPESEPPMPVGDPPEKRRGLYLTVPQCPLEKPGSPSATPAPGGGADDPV

SMILES | Ratio IC50 [1] | IC50 [2] | IC50 [3] | inhibition [4]
CC(C)NC(=O)CN(c1cccc(Cl)c1)S(=O)(=O)c1cccc(NC(=O)CN(C)C(=O)OCc2ccccc2)c1 | > 17 | > 30000 nM | 1700 nM | –
CC(=O)Nc1cccc(S(=O)(=O)N(CC(=O)OC(C)C)c2cccc(Cl)c2)c1 | – | – | – | 0%
CC1=C(C(=O)OC(C)C)C(c2cccc(Cl)c2)N(CCCN(C)C(=O)c2ccc(Oc3ccccc3)cc2)C(=O)N1 (single isomer, unassigned; enantiomer 1) | – | – | 180 nM | –
CN(C)CCNC(=O)CN(c1cccc(Cl)c1)S(=O)(=O)c1cccc(NC(=O)CN(C)C(=O)OCc2ccccc2)c1 | – | – | – | 22%
CC(C)OC(=O)CN(c1cccc(Cl)c1)S(=O)(=O)c1cccc(NC(=O)CN(C)C(=O)OCc2ccccc2)c1 | 62 | 15000 nM | 240 nM | 78%
CC(=O)N(CCCN(C)S(=O)(=O)c1ccc(Oc2ccccc2)cc1)Cc1cccc(Cl)c1 | – | – | – | 30%
CC(C)OC(=O)CN(c1cccc(Cl)c1)S(=O)(=O)c1cccc(NC(=O)Cc2ccccc2)c1 | – | – | – | 40%
CC(C)OC(=O)c1ccc(NC(=O)CN(C)C(=O)OCc2ccccc2)cc1-c1cccc(Cl)c1 | – | – | – | 24%
CN(CC(=O)Nc1cccc(S(=O)(=O)N(CC(=O)O)c2cccc(Cl)c2)c1)C(=O)OCc1ccccc1 | – | – | – | 11%
CC(=O)N(CCCN(C)S(=O)(=O)c1ccc(Oc2ccccc2)cc1)C(CC(=O)OC(C)C)c1cccc(Cl)c1 (stereo unspecified) | – | – | – | 17%
CN(CC(=O)Nc1cccc(S(=O)(=O)N(Cc2ccccc2)c2cccc(Cl)c2)c1)C(=O)OCc1ccccc1 | 109 | 12000 nM | 110 nM | –
CC(C)OC(=O)CN(c1cccc(Cl)c1)S(=O)(=O)c1cccc(NC(=O)CCc2ccccc2)c1 | > 55 | > 30000 nM | 540 nM | –
CC(C)OC(=O)c1ccc(NC(=O)CCc2ccccc2)cc1-c1cccc(Cl)c1 | – | – | – | 6%
CC1=C(C(=O)OC(C)C)C(c2cccc(Cl)c2)N(CCCN(C)C(=O)c2ccc(Oc3ccccc3)cc2)C(=O)N1 (stereo unspecified) | – | 2100 nM | 250 nM | –
COCC(=O)O[C@]1(CCN(C)CCCc2nc3ccccc3[nH]2)CCc2cc(F)ccc2[C@@H]1C(C)C [MIBEFRADIL] | – | 7000 nM | – | –
CC1=C(C(=O)OC(C)C)C(c2cccc(Cl)c2)N(CCCN(C)C(=O)c2ccc(Oc3ccccc3)cc2)C(=O)N1 (single isomer, unassigned; enantiomer 2) | – | 3800 nM | 650 nM | –
CC(C)OC(=O)CN(c1cccc(Cl)c1)S(=O)(=O)c1cccc(NC(=O)CCNC(=O)OCc2ccccc2)c1 | 41 | 17000 nM | 420 nM | 73%
CC(=O)N(CCCN(C)C(=O)c1ccc(Oc2ccccc2)cc1)Cc1cccc(Cl)c1 | – | – | – | 5%
CC(C)CCCN(c1cccc(Cl)c1)S(=O)(=O)c1cccc(NC(=O)CN(C)C(=O)OCc2ccccc2)c1 | 67 | 12000 nM | 180 nM | –
CCOC(=O)CN(c1cccc(Cl)c1)S(=O)(=O)c1cccc(NC(=O)CN(C)C(=O)OCc2ccccc2)c1 | – | – | – | 35%
